In ChEMBL document CHEMBL4261516, “Design, synthesis and pharmacological evaluation of new 2-oxo-quinoline derivatives containing α-aminophosphonates as potential antitumor agents” (Medchemcomm, 2017):

Columns and labels:
[1] = test system: L02; test: Cytotoxicity against human HL-7702 cells after 48 hrs by MTT assay; type: cell-based; details: L02, 48 h
Outline: (§1)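 HepG2, SK-OV-3, NCI-H460 and HL 7702 lines grown as monolayers in DMEM with 10% FBS plus penicillin/streptomycin at 37 °C, 5% CO2. Exponentially growing cells were seeded and exposed to the indicated concentrations for 48 h. MTT was then added for 4 h at 37 °C, formazan was dissolved in DMSO, and OD was read at 490 nm. Each concentration was run in triplicate wells, with three independent runs per line.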

[2] = test system: SK-OV-3; test: Cytotoxicity against human SKOV3 cells after 48 hrs by MTT assay; type: functional, cell-based; details: SK-OV-3, 48 h; outline: as §1
[3] = test system: HepG2; test: Cytotoxicity against human HepG2 cells after 48 hrs by MTT assay; type: functional, cell-based; details: HepG2, 48 h; outline: as §1
[4] = test system: NCI-H460; test: Cytotoxicity against human NCI-H460 cells after 48 hrs by MTT assay; type: functional, cell-based; details: NCI-H460, 48 h; outline: as §1

SMILES | IC50 [1] | IC50 [2] | IC50 [3] | IC50 [4]
O=c1[nH]cc(F)c(=O)[nH]1 [FLUOROURACIL] | 58.7 µM | 26.3 µM | – | –
CCOP(=O)(OCC)C(Nc1ccc(C)cc1)c1cc2cc(OC)ccc2[nH]c1=O (configuration not stated) | > 100 µM | 60 µM | 57.6 µM | > 100 µM
CCCCNC(c1cc2ccccc2[nH]c1=O)P(=O)(OCC)OCC (configuration not stated) | > 100 µM | 38.3 µM | 61.4 µM | > 100 µM
CCOP(=O)(OCC)C(Nc1ccccc1)c1cc2cc(C)ccc2[nH]c1=O (configuration not stated) | > 100 µM | 69.4 µM | 39.6 µM | > 100 µM
CCOP(=O)(OCC)C(Nc1ccc([N+](=O)[O-])cc1)c1cc2cc(C)ccc2[nH]c1=O (configuration not stated) | > 100 µM | > 200 µM | 35.6 µM | > 100 µM
CCOP(=O)(OCC)C(Nc1ccccc1)c1cc2ccccc2[nH]c1=O (configuration not stated) | > 100 µM | 54.1 µM | 46.3 µM | > 100 µM
CCOP(=O)(OCC)C(Nc1ccc(C(F)(F)F)cc1)c1cc2cc3c(cc2[nH]c1=O)OCO3 (configuration not stated) | > 100 µM | 22.4 µM | 79 µM | > 100 µM
CCOP(=O)(OCC)C(Nc1ccc(C(F)(F)F)cc1)c1cc2ccccc2[nH]c1=O (configuration not stated) | > 100 µM | 25.8 µM | 39.1 µM | > 100 µM
CCOP(=O)(OCC)C(Nc1ccc(C)cc1)c1cc2ccccc2[nH]c1=O (configuration not stated) | > 100 µM | 66.8 µM | 67.3 µM | > 100 µM
CCCCNC(c1cc2cc3c(cc2[nH]c1=O)OCO3)P(=O)(OCC)OCC (configuration not stated) | > 100 µM | 37.2 µM | 46.3 µM | 47.9 µM
CCOP(=O)(OCC)C(Nc1ccc([N+](=O)[O-])cc1)c1cc2ccccc2[nH]c1=O (configuration not stated) | > 100 µM | 30 µM | 75.2 µM | > 100 µM
CCOP(=O)(OCC)C(Nc1ccc(C)cc1)c1cc2cc(C)ccc2[nH]c1=O (configuration not stated) | > 100 µM | 37.2 µM | 37.6 µM | > 100 µM
O=Cc1cc2cc3c(cc2[nH]c1=O)OCO3 | > 100 µM | > 200 µM | > 200 µM | > 200 µM
CCOP(=O)(OCC)C(Nc1cccc(C)c1)c1cc2cc(C)ccc2[nH]c1=O (configuration not stated) | > 100 µM | 342 µM | 46 µM | > 100 µM
CCCCNC(c1cc2cc(C)ccc2[nH]c1=O)P(=O)(OCC)OCC (configuration not stated) | > 100 µM | 130 µM | 39.2 µM | > 100 µM
CCOP(=O)(Cc1ccc(/N=C/c2cc3cc(OC)ccc3[nH]c2=O)cc1)OCC | > 100 µM | 53 µM | 17.3 µM | > 100 µM
CCOP(=O)(OCC)C(Nc1ccccc1)c1cc2cc3c(cc2[nH]c1=O)OCO3 (configuration not stated) | > 100 µM | 65 µM | 45.2 µM | > 100 µM
CCOP(=O)(OCC)C(Nc1ccc([N+](=O)[O-])cc1)c1cc2cc3c(cc2[nH]c1=O)OCO3 (configuration not stated) | > 100 µM | 28.2 µM | 44 µM | > 100 µM

SMILES | IC50 [1] | IC50 [2] | IC50 [3] | IC50 [4]
CCOP(=O)(OCC)C(Nc1ccc(F)cc1)c1cc2ccccc2[nH]c1=O (configuration not stated) | > 100 µM | 41 µM | 37.2 µM | > 100 µM
CCOP(=O)(OCC)C(Nc1ccc(C(F)(F)F)cc1)c1cc2cc(C)ccc2[nH]c1=O (configuration not stated) | > 100 µM | 191 µM | 68.1 µM | > 100 µM
CCOP(=O)(Cc1ccc(/N=C/c2cc3ccccc3[nH]c2=O)cc1)OCC | > 100 µM | 36 µM | 17.9 µM | 57.9 µM
CCOP(=O)(OCC)C(Nc1ccccc1)c1cc2cc(OC)ccc2[nH]c1=O (configuration not stated) | > 100 µM | 54.7 µM | 60.8 µM | > 100 µM
CCOP(=O)(OCC)C(Nc1cccc(C)c1)c1cc2cc3c(cc2[nH]c1=O)OCO3 (configuration not stated) | > 100 µM | > 100 µM | > 100 µM | > 100 µM
CCOP(=O)(OCC)C(Nc1ccc(F)cc1)c1cc2cc3c(cc2[nH]c1=O)OCO3 (configuration not stated) | > 100 µM | 26.2 µM | 38 µM | 59.6 µM
Cc1ccc2[nH]c(=O)c(C=O)cc2c1 | > 100 µM | > 200 µM | > 200 µM | > 200 µM
CCOP(=O)(Cc1ccc(/N=C/c2cc3cc4c(cc3[nH]c2=O)OCO4)cc1)OCC | > 100 µM | 47.9 µM | 28.9 µM | > 100 µM
O=Cc1cc2ccccc2[nH]c1=O | > 100 µM | > 200 µM | > 200 µM | > 200 µM
CCCCNC(c1cc2cc(OC)ccc2[nH]c1=O)P(=O)(OCC)OCC (configuration not stated) | > 100 µM | 58.2 µM | 43.2 µM | > 100 µM
COc1ccc2[nH]c(=O)c(C=O)cc2c1 | > 100 µM | > 200 µM | > 200 µM | > 200 µM
CCOP(=O)(OCC)C(Nc1ccc(F)cc1)c1cc2cc(OC)ccc2[nH]c1=O (configuration not stated) | > 100 µM | 270 µM | 58.9 µM | > 100 µM
CCOP(=O)(OCC)C(Nc1ccc([N+](=O)[O-])cc1)c1cc2cc(OC)ccc2[nH]c1=O (configuration not stated) | > 100 µM | 25.1 µM | 20.8 µM | 44.6 µM
CCOP(=O)(OCC)C(Nc1cccc(C)c1)c1cc2cc(OC)ccc2[nH]c1=O (configuration not stated) | > 100 µM | 73 µM | 45.5 µM | > 100 µM
CCOP(=O)(OCC)C(Nc1ccc(C(F)(F)F)cc1)c1cc2cc(OC)ccc2[nH]c1=O (configuration not stated) | > 100 µM | 102 µM | 40.1 µM | > 100 µM
CCOP(=O)(OCC)C(Nc1ccc(C)cc1)c1cc2cc3c(cc2[nH]c1=O)OCO3 (configuration not stated) | > 100 µM | 48.9 µM | 43.1 µM | > 100 µM
CCOP(=O)(OCC)C(Nc1cccc(C)c1)c1cc2ccccc2[nH]c1=O (configuration not stated) | > 100 µM | 56 µM | 65.5 µM | > 100 µM
CCOP(=O)(OCC)C(Nc1ccc(F)cc1)c1cc2cc(C)ccc2[nH]c1=O (configuration not stated) | > 100 µM | 30.3 µM | 46.2 µM | > 100 µM
